# Tests used:
# [1] = tested on: Salmonella typhimurium TA1535; assay type: cell-based; conditions: NaN3 1 μg/plate alone, no bichalcophene
# Summary of the method: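 Overnight S. typhimurium TA1535 diluted 10−7, shaken 30 min at 37°C in phosphate buffer with NaN3 (1 μg/plate) plus test compound (10 and 20 μM, or 5 and 10 μM for two compounds) or NaN3 alone. Colonies counted on triplicate plates after 24 h and compared with untreated bacteria. ANOVA with Fisher's PLSD, P<0.05.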
# [2] = tested on: Salmonella typhimurium TA1535; test: Antimutagenicity assay against sodium azide; assay type: cell-based
# Summary of the method: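 S. typhimurium TA1535 exposed at 37°C for 30 min to test compound (10 and 20 μM, or 5 and 10 μM for two compounds) and NaN3 (1 μg/plate). Pre-exposure adds NaN3 after the 30 min compound step; co-exposure combines all three together. Plated on minimal glucose agar; revertants counted after 48 h, triplicate. Mutant frequency = mutant colonies/viable colonies.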
smiles,measurement,setting,value
"[N-]=[N+]=[N-].[Na+] [NaN3, sodium azide]","Viability, % of control",[1],105 % of control
same,"Viability, colonies/plate",[1],36.9 ± 4.3 colonies/plate
same,"NaN3 mutagenicity, revertant colonies/plate","[2]; NaN3 1 μg/plate alone, spontaneous 34.3 ± 4.0",384.7 ± 14.7 (0) revertant colonies/plate
same,Mutant frequency,"[2]; NaN3 alone, mutant colonies (Table 6)/viable colonies (Table 3)",10.43 (100)

# — paper PMC3573810 (Drug Design, Development and Therapy, 2013)
